The record followed here is ChEMBL document CHEMBL4428123, “Synthesis of phenylpiperazine derivatives of 1,4-benzodioxan as selective COX-2 inhibitors and anti-inflammatory agents” (Bioorg Med Chem, 2016).

Data set [1] deals with Rattus norvegicus. Briefly: Anti-inflammatory activity in rat assessed as inhibition of carrageenan-induced paw edema at 10 mg/kg, po administered 30 mins before carrageenan challenge measured after 5 hrs relative to control. In kind it is functional. Summed up:
(§1)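 Male rats were dosed orally with agents suspended in 0.5% Na CMC, 30 min before 0.1 mL of 1% (w/v) carrageenan was injected into the right hind paw. Thickness of both paws was measured 1, 3 and 5 h after injection. Activity was calculated as percent decrease in edema thickness relative to the carrageenan-induced edema. Data given as mean ± SD with non-parametric comparison, P < 0.05.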

The subject of data set [2] is Rattus norvegicus. Put plainly: Anti-inflammatory activity in rat assessed as inhibition of carrageenan-induced paw edema at 10 mg/kg, po administered 30 mins before carrageenan challenge measured after 1 hr relative to control. In kind it is functional. Summed up:
as §1
(In the carrageenan paw model, swelling and tenderness develop within hours.)

The test system of data set [3] is Rattus norvegicus. Put plainly: Anti-inflammatory activity in rat assessed as inhibition of carrageenan-induced paw edema at 10 mg/kg, po administered 30 mins before carrageenan challenge measured after 3 hrs relative to control. It is filed as functional. Summed up:
as §1

The subject of data set [4] is Rattus norvegicus. Briefly: Analgesic activity in rat assessed as pain threshold time at 10 mg/kg, po measured at 1.5 hrs post dose by hot plate method (reference value: 19.1 to 21.2 sec). In kind it is functional. For orientation: Hot-plate and tail-flick tests time the reaction to a heat stimulus.
Data set [5] has as its system Rattus norvegicus. Put plainly: Analgesic activity in rat assessed as pain threshold time at 10 mg/kg, po measured at 1 hr post dose by hot plate method (reference value: 19.1 to 21.2 sec). It is filed as functional.
For data set [6], the system named is Rattus norvegicus. Put plainly: Analgesic activity in rat assessed as pain threshold time at 10 mg/kg, po measured at 0.5 hr post dose by hot plate method (reference value: 19.1 to 21.2 sec). In kind it is functional.
For data set [7], the system named is Rattus norvegicus. Put plainly: Anti-inflammatory activity in rat assessed as inhibition of carrageenan-induced paw edema at 20 mg/kg, po administered 30 mins before carrageenan challenge measured after 3 hrs relative to control. In kind it is functional. Summed up: as §1
Data set [8] has as its system Rattus norvegicus. Put plainly: Anti-inflammatory activity in rat assessed as inhibition of carrageenan-induced paw edema at 5 mg/kg, po administered 30 mins before carrageenan challenge measured after 5 hrs relative to control. In kind it is functional. Summed up:
as §1

For data set [9], the target named is T1, Prostaglandin G/H synthase 1 (Ovis aries, UniProt P05979).
T1 sequence (P05979 whole entry): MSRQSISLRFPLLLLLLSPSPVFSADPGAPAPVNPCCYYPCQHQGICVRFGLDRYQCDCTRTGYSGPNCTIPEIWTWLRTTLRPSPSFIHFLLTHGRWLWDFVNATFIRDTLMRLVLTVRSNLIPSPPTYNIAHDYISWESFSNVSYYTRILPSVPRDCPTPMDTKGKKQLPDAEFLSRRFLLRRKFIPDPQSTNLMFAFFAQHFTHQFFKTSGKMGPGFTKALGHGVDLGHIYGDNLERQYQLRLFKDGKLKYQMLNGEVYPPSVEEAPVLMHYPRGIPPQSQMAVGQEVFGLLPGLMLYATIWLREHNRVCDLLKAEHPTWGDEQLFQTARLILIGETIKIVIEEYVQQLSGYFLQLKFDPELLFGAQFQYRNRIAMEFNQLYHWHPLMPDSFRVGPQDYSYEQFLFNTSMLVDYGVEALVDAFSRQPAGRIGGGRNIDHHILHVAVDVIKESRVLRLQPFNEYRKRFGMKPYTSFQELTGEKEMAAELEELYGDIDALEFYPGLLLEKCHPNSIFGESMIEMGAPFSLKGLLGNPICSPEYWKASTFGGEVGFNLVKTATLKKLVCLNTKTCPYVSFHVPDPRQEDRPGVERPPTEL
Put plainly: Inhibition of ovine COX1 by enzyme immunoassay.

For data set [10], the system named is Rattus norvegicus. Put plainly: Anti-inflammatory activity in rat assessed as inhibition of carrageenan-induced paw edema at 5 mg/kg, po administered 30 mins before carrageenan challenge measured after 3 hrs relative to control. In kind it is functional. The procedure, abridged: as §1
The subject of data set [11] is Rattus norvegicus. Put plainly: Anti-inflammatory activity in rat assessed as inhibition of carrageenan-induced paw edema at 20 mg/kg, po administered 30 mins before carrageenan challenge measured after 1 hr relative to control. It is filed as functional. Summed up: as §1
Data set [12] concerns Rattus norvegicus. Briefly: Anti-inflammatory activity in rat assessed as inhibition of carrageenan-induced paw edema at 20 mg/kg, po administered 30 mins before carrageenan challenge measured after 5 hrs relative to control. In kind it is functional. The procedure, abridged:
as §1

A short description of data set [13]: Ulcerogenecity in rat carrageenan-induced inflammation model assessed as stomach mucosal damage by measuring lesions at 5 to 20 mg/kg, po administered 30 mins before carrageenan challenge measured after 1 to 5 hrs by macroscopic analysis. It is filed as ADME, organism-based. As to conditions: in vivo.
Data set [14] concerns Rattus norvegicus. Briefly: Anti-inflammatory activity in po dosed rat assessed as inhibition of carrageenan-induced paw edema administered 30 mins before carrageenan challenge measured after 1 to 5 hrs. It is filed as functional, organism-based. The procedure, abridged: as §1
For data set [15], the system named is Rattus norvegicus. Put plainly: Anti-inflammatory activity in rat assessed as inhibition of carrageenan-induced paw edema at 5 mg/kg, po administered 30 mins before carrageenan challenge measured after 1 hr relative to control. In kind it is functional. Summed up:
as §1

A word on the inhibition in vivo: it is the share of the control response that was lost under treatment. The term IC50 denotes the concentration that gives 50% inhibition. A higher IC50 goes with weaker potency in that assay.

On to `Clc1cccc(N2CCN(Cc3ccc4c(c3)OCCO4)CC2)c1Cl`, for which the inhibition in vivo at 10 mg/kg in data set [1] worked out at 13%; in data set [2], 18%; in data set [3], 28%.

Take `COc1ccc(N2CCN(Cc3ccc4c(c3)OCCO4)CC2)cc1`: the inhibition in vivo at 10 mg/kg in data set [1] amounted to 63%; in data set [2], 71%; in data set [3], 88%. Moreover, the results for the Time in data set [4], in data set [5] and in [6] were 22.3 s, 23.3 s and 24.6 s, respectively.

`COc1cccc(N2CCN(Cc3ccc4c(c3)OCCO4)CC2)c1`: the inhibition in vivo at 10 mg/kg in data set [1] was determined as 40%; in data set [2], 45%; in [3], 62%.

As to `c1ccc(N2CCN(Cc3ccc4c(c3)OCCO4)CC2)cc1`, the values for the inhibition in vivo at 10 mg/kg in [1], in [2] and in data set [3] were 25%, 28% and 35%, respectively.

Regarding `Fc1ccc(N2CCN(Cc3ccc4c(c3)OCCO4)CC2)cc1`, the inhibition in vivo at 10 mg/kg in data set [1] turned out to be 57%; in [2], 62%; in data set [3] it was 82%. The Time in [4] is 19.9 s; in [5] it was 20.7 s; in data set [6], 21.5 s.

Turning to `FC(F)(F)c1cccc(N2CCN(Cc3ccc4c(c3)OCCO4)CC2)c1`, the inhibition in vivo at 20 mg/kg in [7] stood at 95%; in data set [11] it was 78%; in data set [12], 75%. For the same compound, the values for the inhibition in vivo at 5 mg/kg in [8], in data set [10] and in data set [15] were 50%, 73% and 56%, respectively. For the same compound, the inhibition in vivo at 10 mg/kg in [1] is 68%; in [2], 76 to 78%; in data set [3] it was 91 to 92%. Moreover, the Time in [4] came to 23.1 s; in data set [5], 24.7 s; in [6] it was 26.4 s. The compound further displayed an IC50 in data set [9] of 8.35 µM. In addition, in [13], the Activity entry is “Non-Toxic”. Further, the inhibition entry in data set [14] is “Dose-dependent effect”.

`O=[N+]([O-])c1ccc(N2CCN(Cc3ccc4c(c3)OCCO4)CC2)cc1`: the figures for the inhibition in vivo at 10 mg/kg in data set [1], in data set [2] and in data set [3] were 65%, 68% and 79%, respectively. Also, the Time in data set [4] is 21.2 s; in data set [5], 22.6 s; in [6], 23.4 s.

Consider `Cc1ccc(N2CCN(Cc3ccc4c(c3)OCCO4)CC2)c(C)c1`, for which the inhibition in vivo at 10 mg/kg in [1] worked out at 11%; in [2] it was 16%; in data set [3] it was 28%.

For `c1ccc(N2CCN(Cc3ccc4c(c3)OCCO4)CC2)nc1`, the values for the inhibition in vivo at 10 mg/kg in data set [1], in data set [2] and in [3] were 35%, 40% and 55%, respectively.

On to `O=C(O)Cc1ccccc1Nc1c(Cl)cccc1Cl` [DICLOFENAC], for which the inhibition in vivo at 10 mg/kg in [1] fell in the range of 50 to 52%; in [2], 41 to 42%; in [3] it was 79 to 80%. For the same compound, the Time in data set [4] is reported as 22.3 s; in data set [5], 23.5 s; in [6] it was 24.1 s.

On to `c1ccc(C(c2ccccc2)N2CCN(Cc3ccc4c(c3)OCCO4)CC2)cc1`, for which the figures for the inhibition in vivo at 10 mg/kg in data set [1], in [2] and in [3] were 19%, 15% and 27%, respectively.

Regarding `Clc1cccc(N2CCN(Cc3ccc4c(c3)OCCO4)CC2)c1`, the inhibition in vivo at 10 mg/kg turned out to be 24% in [1], 31% in [2] and 37% in [3].
